Screens deposited in PubChem BioAssay by Broad Institute.
miR-122 sensor – miR-122 inhibition in Huh7 cells; 0.3% of 340,000 active; activation (reporter increase), % at 12.5 µM; Huh7 miR-122 Renilla luciferase sensor, 48 h; neutral wells = 0, positive control = 100;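 active = mean replicate activation score at least 90 and every replicate individually at or above 90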;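 note: higher luciferase means less miR-122 activity so hits act as miR-122 inhibitors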
CAL PDZ FP-1 – inhibitors of human CAL PDZ peptide binding. 0.02% of 330,000 active. Q9HD26. purified CAL PDZ, TMR-peptide fluorescence polarization, 1 h. inhibition, % at 20 µM;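 active = highest replicate inhibition of at least 40%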;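 note: plate controls were DMSO neutral control wells for no effect and unlabeled competitor peptide control wells for full effect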
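material = purified tagged CAL PDZ domain construct (CerCALP) | compound dosing = 20 µM, one dose | times = 1 h at RT | measured by = fluorescence polarization from S- and P-plane intensities, G-factor corrected | read-out = inhibition from polarization loss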
PvdQ acylase – P. aeruginosa PvdQ acylase inhibition. purified PvdQ acylase, fluorescence plate reader. inhibition, % at 10 µM. 0.063% of 340,000 active. AID 488965; in the data active = inhibition above about 30%, passing the limit was not always enough;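 note: 0% = vehicle neutral wells and 100% = reference inhibitor wells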
CAL PDZ FP-2 – inhibitors of human CAL PDZ peptide binding; AID 602252; inhibition, % at 24.9 µM; 0.92% of 300,000 active; purified CAL PDZ, TMR-peptide fluorescence polarization, 1 h;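 active = mean inhibition of at least 30% with at least half of replicates also reaching 30%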;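 note: 0% = DMSO neutral control and 100% = excess unlabeled competitor peptide PRC23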
* = called active by the depositor; . = no result shown; ! = not active in a repeat; [ ] = dose if it differs, or a comment. Rows were chosen to be rich in hits. Some 0.95% of all compounds tested hit in one or more screens of this group.

SMILES	miR-122 sensor	CAL PDZ FP-1	PvdQ acylase	CAL PDZ FP-2
CC1(C)N([O-])C(c2cccs2)=C[N+]1=O	103*	-2	-11	1
COc1cccc(NC(=O)C2CSC3(C)CCC(=O)N23)c1 (stereo not given)	.	-3	-13	-3
Cc1noc(NS(=O)(=O)c2ccc(NC(=O)c3ccc(N(C)C)cc3)cc2)c1C	-5	0	-11	58*
CSc1nsc(SCC(=O)NCc2ccc(C)cc2)n1	-4	.	-19	71*
C=CCNc1oc(-c2cccs2)nc1S(=O)(=O)c1ccccc1	4	4	-20	39*
CO[C@@H]1CN(C)C(=O)c2ccc(NC(C)=O)cc2OC[C@@H](C)N(CCC(F)(F)F)C[C@H]1C	1[16.7 µM]	.	.	.
O=C(Nc1ccnn1C1CCN(C2CCC2)CC1)c1ccccc1	-6	0	-13	69*
COc1ccc(-n2nc([N+](=O)[O-])c(=NCc3ccc4c(c3)OCO4)n2O)cc1	0	-2	-3	0
C/C(=N\NC(=O)CNC(=O)c1ccc2c(c1)OCCO2)c1ccco1	.	0	-6	7
COc1ccc(-c2ncc(CN3CCN(CCC(C)C)C(CCO)C3)cn2)cc1 (stereo not given)	0	-2	-13	93*
C/C(=N\NC(=O)c1ccc2c(c1)OCO2)c1ccco1	-4	-1	-9	50*
Cc1onc(-c2ccccc2)c1C(=O)NCC1CCN(C(=O)c2c(-c3ccccc3)noc2C)CC1	-8	.	13	-3
Oc1ccc(-c2nc3cnccn3c2Nc2ccc3c(c2)OCCO3)cc1	-1	0	-10	.
CCCC(=O)Nc1cc(S(=O)(=O)N2CCCCC2)ccc1N1CCOCC1	-4	0	-10	59*
CCOc1cc(N2CCOCC2)c(OCC)cc1NS(=O)(=O)c1ccc(Cl)s1	113*	-1	8	1
Cc1cc(F)ccc1NCc1ccc([N+](=O)[O-])cc1	.	-1	-9	46*
COc1ccc(S(=O)(=O)N2CCCCCC2)cc1NC(C)C(=O)Nc1ccc(NC(C)=O)cc1 (stereo not given)	14	0	-11	48*
COc1ccc(N2CCc3c(C)nc4c(OC)cc(OC)cc4c32)cc1	.	-1	-7	-1
CCOc1ccc(NC(=O)CN(C)CC(=O)NC2CCCc3ccccc32)cc1OCC (stereo not given)	2	0	-13	40*
O=C(Oc1coc(CSc2ncccn2)cc1=O)c1ccccc1[N+](=O)[O-]	.	0	-16	82*
COC(=O)C(CC(=O)c1ccc(C)cc1)n1nc(C)cc1C (stereo not given)	-1	0	-15	129*
CCn1c(Cc2c(C)[nH]c3ccccc23)nnc1SCC(=O)NCc1ccccc1	2	-1	-9	19
CC(=O)c1cc(C(=O)Nc2ccc3ccccc3c2)c(C)o1	-5	-1	-1	.
O=C(COC(=O)c1ccc2c(c1)OCO2)NCc1ccc(Cl)cc1	7	.	-20	61*
CC(=O)Nc1ccc(NC(=O)CSc2nccn2Cc2ccco2)cc1	0	-1	-4	-4
SMILES	miR-122 sensor	CAL PDZ FP-1	PvdQ acylase	CAL PDZ FP-2
O=C(NNS(=O)(=O)c1ccc(Cl)cc1)c1cccs1	116*	23	-1	-4
CCOC(=O)c1cc(C#N)c(N2CCN(C(=O)c3cccc(C(F)(F)F)c3)CC2)nc1C(F)(F)F	.	-2	-2	65*
CCOc1ccc(CN2CCN(Cc3cccn3-c3ncccn3)CC2CCO)cc1 (stereo not given)	-1	-2	-12	0
CCOc1cc(S(=O)(=O)NC2CCCCC2)ccc1F	37	0	-18	-1
O=S(Cc1ccc(Cl)cc1)CC(O)(c1ccccc1)c1ccccc1 (stereo not given)	147*	-2	-6	-1
CCN(CC)c1nc(Nc2ccccc2)nc(Oc2ccc(=O)[nH]n2)n1	3	-3	-2	.
CN(Cc1ccccc1)S(=O)(=O)c1ccc(NC(=S)NC(=O)C2CCCCC2)cc1	125*	0	11	1
CCOc1ccc(NC(=S)NC(=O)C2CCCC2)cc1	-3	0	-11	32*
CCCOc1ccc(/C=N/NC(=O)CSc2ccccn2)cc1OC	13	0	-4	.
COc1cc(N)ccc1Cc1ccc(N)cc1OC	-8	.	-11	56*
COc1ccc(OC)c(NC(=O)CSc2ccccc2)c1	24	.	-19	54*
Cc1ccc(C(=O)N2CCN(c3ccccc3)CC2)cc1NC(=O)c1ccco1	.	-2	-8	-5
CCOc1ccccc1N1CCN(C(=O)c2ccncc2)CC1	.	-2	8	-3
CCn1nc(C)c(CN2CCC(Oc3ccc(C(=O)N4CCCC4)cc3)CC2)c1C	-9	-1	-11	51*
CC(NC(=O)c1cc(-c2ccncc2)nc2ccc(Br)cc12)C1CCCO1 (stereo not given)	0	-2	-19	45*
CCOC(=O)c1c(NC(=O)COc2ncnc3ccccc23)sc(C)c1C	.	-2	-4	-2
O=C(NC1CCCCC1)C(c1ccncc1)N(C(=O)Cn1nnc(-c2cccs2)n1)C1CCCC1 (stereo not given)	6	-3	-2	2
COc1ccccc1C=NNc1ccc([N+](=O)[O-])cn1	-2	1	-18	-2
O=C(Cc1ncon1)Nc1ccc(F)c(F)c1F	-6	0	-8	78*
COc1ccccc1/C=C/C(=O)NNC(=O)c1cccs1	.	-1	-14	71*
N/C(=N\OC(=O)c1cccc(F)c1)c1ccccn1	-4	-2	-8	1
O=C(CNS(=O)(=O)c1ccc([N+](=O)[O-])cc1)N/N=C\c1ccc(O)cc1	-10	-1	1	-2
CCCCn1c(N)c(N(CC(C)C)C(=O)CCCSc2nncs2)c(=O)[nH]c1=O	5	0	-12	.
C[C@]12CCC(=O)C[C@@H]1CC[C@@H]1[C@@H]2CC[C@]2(C)[C@@H](C(=O)COC(=O)CCC(=O)O)CC[C@@H]12	-5	-1	-14	167*!
Fc1ccc2c(c1)Sc1ccc(Cl)cc1CC2N1CCN(CCC2OCCO2)CC1 (stereo not given)	.	-1	-2	-5
SMILES	miR-122 sensor	CAL PDZ FP-1	PvdQ acylase	CAL PDZ FP-2
CC(=O)Nc1ccc(SCC(=O)O)cc1	8	0	3	7
COc1ccc(CCNC(=O)c2cc3c(F)cccc3s2)cc1OC	2	-2	-15	70*
O=C(CSc1cc(Cl)ccc1Cl)NC1CCCc2ccccc21 (stereo not given)	15	-3	4	-6
Cc1ccc(S(=O)(=O)Nc2ccc(NC(=O)Nc3cccc(C(F)(F)F)c3)cc2)cc1	.	-2	-12	74*
COc1cc(OC)cc(-c2c(-c3cccs3)c3cc(-c4ccn[nH]4)ccc3n2C)c1	24	-1	-2	-3
C[C@H](CO)N1C[C@H](C)[C@H](CN(C)Cc2ccccc2)Oc2c(NC(=O)Nc3ccc4c(c3)OCO4)cccc2C1=O	8[16.7 µM]	.	.	.
COc1ccc(OCC(O)CNC(=O)c2ccc(Br)cc2)cc1 (stereo not given)	-2	13	-10	72*
O=C(COC(=O)Cn1cnc2ccccc21)Nc1cc2c(cc1Cl)C(=O)c1ccccc1C2=O	-1	1	-9	80*
C[C@H]1CN([C@@H](C)CO)S(=O)(=O)c2ccc(Br)cc2O[C@@H]1CN(C)S(=O)(=O)c1ccccc1F	68[16.7 µM]	.	.	.
